Data on one compound can be found in ChEMBL document CHEMBL1687814, “Testing nucleoside analogues as inhibitors of Bacillus anthracis spore germination in vitro and in macrophage cell culture” (Antimicrob Agents Chemother, 2010).

Structures are written as SMILES. pIC50: −log10 of the molar value.

A word on the pIC50: it is −log10 of the IC50, conventionally taken in molar units.

For data set [1], the system named is Bacillus anthracis. The data set is described as follows: Inhibition of inosine/L-alanine-induced Bacillus anthracis Sterne 34F2 spore germination pretreated for 15 mins before inosine/L-alanine challenge. The note with it: Bacillus anthracis, Sterne 34F2; read-out: IC50. Type of data set: functional, organism-based.
Data set [2] deals with Bacillus anthracis. The data set is described as follows: Antibacterial activity against Bacillus anthracis Sterne 34F2 infected in mouse J774A.1 cells assessed as protection against bacteria-induced cytotoxicity using propidium iodide staining after 3 hrs measured every hours for up to 7 hrs. The note with it: Bacillus anthracis, Sterne 34F2, J774.A1; read-out: IC50. Type of data set: functional, organism-based.

Data set [3] relates to Bacillus anthracis. The data set is described as follows: Ratio of IC50 for inosine/L-alanine-induced Bacillus anthracis Sterne 34F2 spore germination to IC50 for Bacillus anthracis Sterne 34F2 infected in mouse J774A.1 cells assessed as protection against bacteria-induced cytotoxicity. Type of data set: functional.
For data set [4], the system named is J774.A1. Nature of the data set: Cytotoxicity against mouse J774A1 cells. Type of data set: cell-based. In short, it runs like this: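 Uninfected J774A.1 macrophages, seeded at 8 × 10^5 cells/ml in serum-free DMEM, were given analogues at various final concentrations. Necrosis was assessed by 20 μM propidium iodide fluorescence at 617 nm, in parallel with the infected wells.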

On to `Nc1nc2c(ncn2[C@@H]2O[C@H](CO)[C@@H](O)[C@H]2O)c(=S)[nH]1` [THIOGUANOSINE], for which the negative logarithm of the IC50 (pIC50) in data set [1] is 3.00; in data set [2], 5.40. In data set [3], the “Ratio IC50” value is 300. Besides, the Activity entry in data set [4] is on record as “Non-toxic”.
